These results are taken from ChEMBL document CHEMBL3865814, “Chemical Constituents Isolated from the Root Bark of Cudrania tricuspidata and Their Potential Neuroprotective Effects” (J Nat Prod, 2016).

Assay type in all cases: functional, cell-based
A short description of assay [1]: Neuroprotective activity in human SH-SY5Y cells assessed as reduction in oxygen glucose deprivation-induced cell death incubated for 16 hrs under hypoxic condition followed by incubation for 24 hrs under normoxic condition by MTT assay. The gist of the method: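 After 24 h plating (2 × 10^4/well, DMEM with 10% FBS and glucose), medium was switched to serum- and glucose-free RPMI and samples or vehicle added. Cells were held 16 h under 95% N2/5% CO2, then reoxygenated 24 h in RPMI with 10% FBS and glucose at 37 °C. Viability was by MTT at A540. EC50 is half-maximal protection, mean of triplicates.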
On the technique in general: Tetrazolium assays rely on reduction of a dye to a coloured formazan, in cell work by metabolically active cells.

Assay [2] is described as follows: Neuroprotective activity in human SH-SY5Y cells assessed as reduction in 1-methyl-4-phenylpyridinium ion-induced cell death after 48 hrs by MTT assay. Summed up: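 SH-SY5Y cells in DMEM with 10% heat-inactivated FBS and 1% penicillin/streptomycin were seeded at 2 × 10^4 cells/well for 24 h, then exposed to 2 mM MPP+ for 48 h. MTT (0.5 mg/mL in PBS) was added for 4 h at 37 °C, formazan dissolved in DMSO and absorbance read at 540 nm. EC50 is the concentration giving half-maximal protection, mean of triplicates.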

Assay [3] is described as follows: Neuroprotective activity in human SH-SY5Y cells assessed as reduction in 6-OHDA-induced cell death measured after 24 hrs by MTT assay. Summed up: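 Cells were seeded at 2 × 10^4 per well and grown 24 h in DMEM with 10% heat-inactivated FBS at 37 °C under 5% CO2. They were then co-treated with graded sample concentrations and 100 μM 6-OHDA for 24 h. Viability was by MTT (0.5 mg/mL, 4 h, 37 °C), DMSO solubilization and A540. EC50 is half-maximal protection, mean of triplicate determinations.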

Broadly, the EC50 is the concentration that produces a half-maximal response. Take `C=C(C)C(O)Cc1c(OC)c(O)cc2oc3c4c(cc(O)c3c(=O)c12)OC(CO)C4(C)C` (stereo not given): the EC50 in assay [1] is 28.5 µM; in assay [2], greater than 50 µM.

`CC(C)=CC1Oc2cc(O)ccc2-c2oc3cc4c(c(O)c3c(=O)c21)C=CC(C)(C)O4` (stereo not given) [CUDRAFLAVONE A]: the half-maximal effective concentration (EC50) in assay [1] was 13.5 µM; in assay [2] it was greater than 50 µM; in assay [3] it was 15.5 µM.

With `CC(C)=CCc1c(O)c(O)cc2c(=O)c3c4c(c(O)cc3oc12)C(C)(C)C(C)O4` (stereo not given), the EC50 in assay [1] is 34.9 µM; in assay [2] it was greater than 50 µM. Consider `NCCC(=O)N[C@@H](Cc1c[nH]cn1)C(=O)O` [CARNOSINE], for which the EC50 in assay [1] is 3 µM.

For the compound `C=CC(C)(C)c1c(O)cc(O)c2c(=O)c3c4c(c(O)cc3oc12)O[C@@H](C(C)(C)O)C4`, the EC50 in assay [1] was 12.2 µM; in assay [2], greater than 50 µM.

On to `O=c1ccoc2cc(O)cc(O)c12`, for which, in assay [3], the half-maximal effective concentration (EC50) was 1.9 µM. For `CC1Oc2cc3oc4c5c(c(O)cc4c(=O)c3c(O)c2C1(C)C)OC(C(C)(C)O)C5` (stereo not given), the figures for the concentration giving a half-maximal response (EC50) in assay [1] and in assay [2] were 6 µM and greater than 50 µM, respectively.

Take `CC(C)=CCOc1c2occc2cc2ccc(=O)oc12` [PENTOSALEN]: the concentration giving a half-maximal response (EC50) in assay [1] is 8.4 µM; in assay [2] it was greater than 50 µM. Consider `O=Cc1ccc(O)cc1` [4-HYDROXYBENZALDEHYDE], for which the EC50 in assay [3] stood at 30.2 µM.

`COc1c(C(C)=O)ccc2c1C=CC(C)(C)O2`: the EC50 in assay [1] was 22.3 µM; in assay [2], greater than 50 µM.

With `COC(=O)c1ccc(O)cc1O` [METHYL 2,4-DIHYDROXYBENZOATE], the EC50 in assay [1] was 35.5 µM; in assay [2], greater than 50 µM.

Turning to `C=C(C)C(=O)Cc1c(OC)c(O)cc2oc3c4c(cc(O)c3c(=O)c12)OC(CO)C4(C)C` (stereo not given), the concentration for a half-maximal effect (EC50) in assay [1] is 13.2 µM; in assay [2] it was greater than 50 µM. `C=C(C)[C@@H]1CC[C@]2(C(=O)O)CC[C@]3(C)[C@H](CC[C@@H]4[C@@]5(C)CC[C@H](O)C(C)(C)[C@@H]5CC[C@]43C)[C@@H]12` [BETULINIC ACID]: in assay [2], the EC50 came out at 4.3 µM.

On to `C=C1CC[C@H](O)C(C)(C)[C@@H]1CC/C(C)=C/CC/C=C(\C)CC/C=C(\C)CCC=C(C)C`, for which the values for the half-maximal effective concentration (EC50) in assay [1], in assay [2] and in assay [3] were 6.5 µM, greater than 50 µM and 7.2 µM, respectively. For the compound `CCCCCCCC/C=C\CCCCCCCC(=O)O` [OLEIC ACID], the EC50 in assay [3] is 9.5 µM. Regarding `C=CC(C)(C)c1c(OC)cc(O)c2c(=O)c3c(CC=C(C)C)c(O)c(O)cc3oc12` [CUDRAXANTHONE D], the EC50 in assay [1] was 4.8 µM; in assay [2] it was greater than 50 µM.

Regarding `CC1(C)C=Cc2c(c(O)cc3c(=O)c4c(O)c5c(cc4oc23)OC(CO)C5(C)C)O1` (stereo not given), the EC50 was 11.2 µM in assay [1] and greater than 50 µM in assay [2].

In the case of `CC1(C)CC[C@]2(C)CC[C@]3(C)[C@H]4CC=C5[C@@H](CC[C@H](O)C5(C)C)[C@]4(C)CC[C@@]3(C)[C@@H]2C1` [GLUTINOL], the EC50 in assay [3] was 12.9 µM. Consider `CC1(C)CCc2cc(C3CC(=O)c4c(O)cc5c(c4O3)CCC(C)(C)O5)c(O)cc2O1` (stereo not given), for which the concentration giving a half-maximal response (EC50) in assay [3] came to 9.1 µM. Regarding `CC(C)=CCc1c2c(c(O)c3c(=O)c4ccc(O)c(O)c4oc13)C(C)(C)C(C)O2` (stereo not given), the EC50 in assay [1] was 17.2 µM; in assay [2], greater than 50 µM.

Consider `CC(C)=CCc1cc2ccc(=O)oc2cc1O` [DEMETHYLSUBEROSIN], for which the EC50 in assay [1] worked out at 8.6 µM; in assay [2], 0.2 µM.

With `CC(C)=CCOc1c2ccoc2cc2oc(=O)ccc12` [ISOIMPERATORIN], the EC50 in assay [1] was 3.5 µM; in assay [2], greater than 50 µM; in assay [3], 9.2 µM. As to `CC1Oc2cc3oc4c5c(c(O)cc4c(=O)c3c(O)c2C1(C)C)OC(C)(C)C(O)C5` (stereo not given), the concentration giving a half-maximal response (EC50) in assay [1] is 23.6 µM; in assay [2], greater than 50 µM. With `CC1(C)C=Cc2c(c(O)cc3oc4c5c(cc(O)c4c(=O)c23)OC(CO)C5(C)C)O1` (stereo not given), the concentration for a half-maximal effect (EC50) in assay [1] was 8.9 µM; in assay [2] it was greater than 50 µM. As to `CC1Oc2cc(O)c3c(=O)c4c5c(c(O)cc4oc3c2C1(C)C)OC(C)(C)C=C5` (stereo not given), the EC50 in assay [1] was 3.5 µM; in assay [2], greater than 50 µM. Taken in the same sequence, the figures for `CC(C)=CCc1c(O)c(O)cc2oc3c4c(cc(O)c3c(=O)c12)OC(C)C4(C)C` (stereo not given) [CUDRATRICUSXANTHONE J] were greater than 50 µM and 8.1 µM.

Regarding `CC1(C)C=Cc2cc3ccc(=O)oc3cc2O1` [XANTHYLETIN], the EC50 in assay [3] was 8 µM. Take `C[C@H]1[C@H](C)CC[C@]2(C)CC[C@]3(C)C(=CC[C@@H]4[C@@]5(C)CC[C@H](O)C(C)(C)[C@@H]5CC[C@]43C)[C@H]12`: the results for the 50% effective concentration (EC50) in assay [1] and in assay [2] were 13.3 µM and greater than 50 µM, respectively. Consider `C=CC(C)(C)c1c(OC)cc(O)c2c(=O)c3c(CC(O)C(=C)C)c(O)c(O)cc3oc12` (stereo not given), for which the EC50 in assay [1] was 2.9 µM; in assay [2], greater than 50 µM. With `C=CC(C)(C)c1c(OC)cc(O)c2c(=O)c3c(cc(O)c4oc(C(C)(C)O)cc43)oc12`, the concentration for a half-maximal effect (EC50) was greater than 50 µM in assay [1] and 10.3 µM in assay [2].

Turning to `C=CC(C)(C)c1c(O)cc(O)c2c(=O)c3c4c(c(O)cc3oc12)OC(C)(C)C=C4`, the EC50 in assay [1] was 33.3 µM; in assay [2], greater than 50 µM.

For `COCc1ccc(O)cc1`, the concentration for a half-maximal effect (EC50) in assay [1] is 7.9 µM; in assay [2], greater than 50 µM. On to `COc1cc(/C=C/C(=O)CC(=O)/C=C/c2ccc(O)c(OC)c2)ccc1O` [CURCUMIN], for which the 50% effective concentration (EC50) in assay [3] was 6.2 µM.
